Assay results published in ChEMBL document CHEMBL2177081, “Orally active metabotropic glutamate subtype 2 receptor positive allosteric modulators: structure-activity relationships and assessment in a rat model of nicotine dependence” (J Med Chem, 2012).

Assays:
Rattus norvegicus [1] = experiment: Cmax in rat at 10 mg/kg, po; assay type: ADME, organism-based; set-up: dose 10 mg/kg, route oral; details: in vivo
In short: (§1)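 Sodium salts were given to rats by oral dose at 10 mg/kg in sterile water, with n = 3 or 5 animals per compound. Plasma concentration was measured over time to give Cmax, Tmax, terminal half-life and oral bioavailability (F). Brain and plasma were taken at or near Tmax.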

Rattus norvegicus [2] = experiment: AUC (0 to t) in rat at 10 mg/kg, ip; assay type: ADME, organism-based, Plasma; set-up: dose 10 mg/kg, route intraperitoneal; details: in vivo
Rattus norvegicus [3] = experiment: Volume of distribution in rat at 10 mg/kg, ip; assay type: ADME, organism-based; set-up: dose 10 mg/kg, route intraperitoneal; details: in vivo
In short: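 Intraperitoneal dose of 10 mg/kg in rats, given as sodium salt in sterile water; plasma PK parameters including volume of distribution.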

Rattus norvegicus [4] = experiment: (§2) Cmax in rat at 10 mg/kg, ip; assay type: ADME, organism-based; set-up: dose 10 mg/kg, route intraperitoneal; details: in vivo
In short: (§3)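 Intraperitoneal dosing in rats at 10 mg/kg, sodium salt form, sterile water vehicle. Cmax is the maximum compound concentration detected in plasma, and terminal half-life was derived from the plasma profile.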

Rattus norvegicus [5] = experiment: AUC (0 to t) in rat at 10 mg/kg, po; assay type: ADME, organism-based, Plasma; set-up: dose 10 mg/kg, route oral; details: in vivo
In short: (§4)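 Sodium salt given orally at 10 mg/kg in sterile water to rats, n = 3 (n = 5 for one compound). Plasma was sampled over time for Cmax, Tmax, AUC(0–t), t1/2 and oral bioavailability. Brain and plasma were harvested at or near Tmax to measure levels and the brain:plasma ratio.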

Rattus norvegicus [6] = experiment: Tmax in rat at 10 mg/kg, po; assay type: ADME, organism-based; set-up: dose 10 mg/kg, route oral; details: in vivo
Rattus norvegicus [7] = experiment: Volume of distribution in rat at 10 mg/kg, po; assay type: ADME, organism-based; set-up: dose 10 mg/kg, route oral; details: in vivo
In short: (§5)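 Rats dosed orally at 10 mg/kg as sodium salts in sterile water, n = 3 (n = 5 for one compound). Plasma sampled for PK parameters; brain and plasma harvested at or near Tmax for levels and brain:plasma ratio.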

Rattus norvegicus [8] = experiment: AUC (0 to t) in rat at 2 mg/kg, iv; assay type: ADME, organism-based, Plasma; set-up: dose 2 mg/kg, route intravenous; details: in vivo
Rattus norvegicus [9] = experiment: Volume of distribution in rat at 2 mg/kg, iv; assay type: ADME, organism-based; set-up: dose 2 mg/kg, route intravenous; details: in vivo
In short: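 Intravenous dose of 2 mg/kg in rats, given as sodium salt in sterile water; plasma PK parameters including volume of distribution.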

Rattus norvegicus [10] = experiment: Cmax in rat at 2 mg/kg, iv; assay type: ADME, organism-based; set-up: dose 2 mg/kg, route intravenous; details: in vivo
In short: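 Rats received sodium salts intravenously at 2 mg/kg in sterile water. Cmax is the maximum compound concentration detected in plasma, and terminal half-life was derived from the plasma concentration–time profile.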

Brain = experiment: Drug level in rat brain at 10 mg/kg, po; assay type: ADME, organism-based; set-up: dose 10 mg/kg, route oral; details: in vivo, read-out: Drug uptake; in short: as §4
Plasma = experiment: Plasma concentration in rat at 10 mg/kg, po; assay type: ADME, organism-based; set-up: dose 10 mg/kg, route oral; details: in vivo; in short: as §5
Rattus norvegicus [11] = experiment: Oral bioavailability in rat at 10 mg/kg; assay type: ADME, organism-based; details: in vivo; in short: as §1
Rattus norvegicus [12] = experiment: Ratio of drug level in brain to plasma in rat at 10 mg/kg, po
[13] = as §2; assay type: ADME, organism-based; set-up: dose 10 mg/kg, route intraperitoneal; details: in vivo; in short: as §3

Compound	Cmax (Rattus norvegicus [1]) [nM]	AUCt (Rattus norvegicus [2]) [µM·h]	Vd (Rattus norvegicus [3]) [mL]	Cmax (Rattus norvegicus [4]) [nM]	AUCt (Rattus norvegicus [5]) [µM·h]	Tmax (Rattus norvegicus [6]) [min]	Vd (Rattus norvegicus [7]) [mL]	AUCt (Rattus norvegicus [8]) [µM·h]	Vd (Rattus norvegicus [9]) [mL]	Cmax (Rattus norvegicus [10]) [nM]	concentration (Brain) [nM]	concentration (Plasma) [nM]	F (Rattus norvegicus [11]) [%]	BPR (Rattus norvegicus [12])	Cmax [13] [nM]
O=C([O-])c1cc(-c2cccc(-c3ccc4c(c3)CN(C3CCCC3)C4=O)c2)ccc1Cl.[Na+]	400	3.23	21.2	2000	2.67	30	96.2								
O=C([O-])c1cc(-c2cccc(COc3ccc4c(c3)CN(C3CCCC3)C4=O)c2)ccc1O.[Na+]	1600				7.1	30	28	2.57	4.3	3900	7.1	210	109.2	0.0335	
COc1ccc(C(=O)[O-])cc1-c1cccc(COc2ccc3c(c2)CN(C2CCCC2)C3=O)c1.[Na+]	4000				12	30	10875.2	6.7	4620	5600	180	1460	84.8	0.13	
O=C([O-])c1cc(-c2cccc(COc3ccc4c(=O)n(C5CC5)sc4c3)c2)ccc1Cl.[Na+]	8500	25.8	2.4		61.5	60	4.1				30	800		0.04	9600
O=C([O-])c1cc(-c2cccc(COc3ccc4c(c3)CN(C3CCCC3)C4=O)c2)ccc1Cl.[Na+]	3000				42.5		3	11.8	0.6	28200			71.4	0.039	
